Experimental data: paper PMC11913021 (Journal of Medicinal Chemistry, 2024)
Where two headings read alike, the source gives them in different places.

How the values were obtained:
Assay type in all cases: cell-based
[1] = test system: PLD; assay: PLD activity inhibition in A549 cells; conditions: read-out: IC50 for PLD inhibition
[2] = test system: A549 cells; assay: WST-1 cell viability assay, A549; conditions: read-out: IC50 of viability
Summary of the method: (§1)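 Cells grown in DMEM or RPMI 1640 with 10% FBS and 1% penicillin/streptomycin at 37 °C, 5% CO2. Seeded at 5 × 10^3 cells/well and held 24 h at 37 °C, then exposed to test compound for 48 h. WST-1 absorbance was read at 450 nm, in triplicate. IC50 was taken as the concentration giving 50% growth inhibition versus control.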

[3] = test system: HCT116 cells; assay: WST-1 cell viability assay, HCT116; conditions: read-out: IC50 of viability; HCT116, WST-1, 48 h
Summary of the method: as §1

Row | IC50 [1] [µM] | IC50 ([2]; A549, WST-1, 48 h) [µM] | IC50 [3] [µM] | IC50 ([2]; Homo sapiens, A549, 48 h) [µM] | Molecule
1 | 3.1 | 50 | > 50 |  | 3,5-Bis(trifluoromethyl)phenyl 5-Fluoro-1H-indole-2-carboxylate [3ac]
2 |  |  |  | 18.5 | C[C@@H](CN1CCC(n2c(=O)[nH]c3cc(Cl)ccc32)CC1)NC(=O)c1ccc2ccccc2c1 [VU0155069, reference compound]
3 | 4.31 | > 200 | > 50 |  | N-(3,4-Dihydroxyphenyl)-5-fluoro-1H-indole-2-carboxamide [4c]
